In ChEMBL document CHEMBL1921722, “In vitro and in vivo evaluation of select kahalalide F analogs with antitumor and antifungal activities” (Bioorg Med Chem, 2011):
Activity calls are given as the source filed them.

Key:
OVCAR-5 = assay: Cytotoxicity against human OVCAR5 cells assessed as cell growth at 80 nM by sulforhodamine B assay relative to control; type: functional; settings: read-out: Activity
MOLT-4 = assay: Cytotoxicity against human MOLT4 cells assessed as cell growth at 8 uM by sulforhodamine B assay relative to control; type: functional; settings: read-out: Activity
M14 = assay: Cytotoxicity against human M14 cells assessed as cell growth at 80 uM by sulforhodamine B assay relative to control; type: functional; settings: read-out: Activity
SW-620 [1] = assay: Antitumor activity against human SW620 cells xenografted in mouse assessed as tumor cell killing at 4.7 mg/kg, ip qd for 4 days by MTT assay; type: functional, organism-based; design: dose 4.7 mg/kg
Outline: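 Hollow-fiber assay in mice. Tumor lines were grown in RPMI-1640 with 10% FBS and 2 mM glutamine. Cells at 2 × 10^6 cells/ml were loaded into 1 mm PVDF fibers (500,000 Da cutoff), heat-sealed at 2 cm and held 24–48 h at 37 °C, 5% CO2 before implantation. Compound was given IP. Fibers were collected the day after the fourth treatment for MTT (OD 540 nm, group means). A ≥50% cut in percent net growth versus vehicle counted as positive.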

HL-60(TB) = assay: Cytotoxicity against human HL-60(TB) cells assessed as cell growth at 8 nM by sulforhodamine B assay relative to control; type: functional; settings: read-out: Activity
Malme-3M = assay: Cytotoxicity against human MALME-3M cells assessed as cell growth at 80 nM by sulforhodamine B assay relative to control; type: functional; settings: read-out: Activity
NCI-H322M = assay: Cytotoxicity against human NCI-H322M cells assessed as cell growth at 80 uM by sulforhodamine B assay relative to control; type: functional; settings: read-out: Activity
KM12 = assay: Cytotoxicity against human KM12 cells assessed as cell growth at 8 uM by sulforhodamine B assay relative to control; type: functional; settings: read-out: Activity
U-251 = assay: Cytotoxicity against human U251 cells assessed as cell growth at 80 uM by sulforhodamine B assay relative to control; type: functional; settings: read-out: Activity
NCI-H460 = assay: Cytotoxicity against human NCI-H460 cells by sulforhodamine B assay; type: functional
Outline: (§1)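 NCI Developmental Therapeutics Program 60-cell-line human tumor panel screen, run at NCI. A single-concentration pre-screen was followed by a five-concentration dose-response in 10-fold steps. GI50 is the concentration that reduces growth of treated cells to half that of untreated control cells. TGI is the concentration that completely halts growth.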

A498 = assay: Cytotoxicity against human A498 cells assessed as cell growth at 8 nM by sulforhodamine B assay relative to control; type: functional; settings: read-out: Activity
Outline: (§2)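 Run at NCI in the DTP 60-cell-line human tumor panel by standard procedure. Compounds were first screened at a single concentration, then tested at five tenfold-spaced concentrations. GI50 is the concentration reducing treated-cell growth to half that of untreated controls; TGI is the concentration completely halting growth.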

NCI-H522 [2] = assay: Cytotoxicity against human NCI-H522 cells assessed as cell growth at 80 nM by sulforhodamine B assay relative to control; type: functional; settings: read-out: Activity
T47D = assay: Cytotoxicity against human T47D cells assessed as cell growth at 80 nM by sulforhodamine B assay relative to control; type: functional; settings: read-out: Activity
SW-620 [3] = assay: Cytotoxicity against human SW620 cells by sulforhodamine B assay; type: functional; settings: for TGI: read-out: pTGI (converted); outline: as §1
SF-295 = assay: Cytotoxicity against human SF295 cells assessed as cell growth at 8 uM by sulforhodamine B assay relative to control; type: functional; settings: read-out: Activity
SF-539 = assay: Cytotoxicity against human SF539 cells assessed as cell growth at 80 uM by sulforhodamine B assay relative to control; type: functional; settings: read-out: Activity
OVCAR-3 = assay: Cytotoxicity against human OVCAR3 cells assessed as cell growth at 80 uM by sulforhodamine B assay relative to control; type: functional; settings: read-out: Activity
SK-MEL-28 = assay: Cytotoxicity against human SK-MEL-28 cells assessed as cell growth at 800 nM by sulforhodamine B assay relative to control; type: functional; settings: read-out: Activity
MCF7 = assay: Cytotoxicity against human MCF7 cells by sulforhodamine B assay; type: functional
HT-29 = assay: Cytotoxicity against human HT-29 cells assessed as cell growth at 8 uM by sulforhodamine B assay relative to control; type: functional; settings: read-out: Activity
BT-549 = assay: Cytotoxicity against human BT549 cells assessed as cell growth at 8 uM by sulforhodamine B assay relative to control; type: functional; settings: read-out: Activity; outline: as §2
786-0 [4] = assay: Cytotoxicity against human 786-0 cells assessed as cell growth at 8 nM by sulforhodamine B assay relative to control; type: functional; settings: read-out: Activity; outline: as §2
LOX IMVI = assay: Cytotoxicity against human LOXIMVI cells assessed as cell growth at 800 nM by sulforhodamine B assay relative to control; type: functional; settings: read-out: Activity
SK-MEL-5 [5] = assay: Cytotoxicity against human SK-MEL-5 cells assessed as cell growth at 800 nM by sulforhodamine B assay relative to control; type: functional; settings: read-out: Activity
NCI-H522 [6] = assay: Cytotoxicity against human NCI-H522 cells assessed as cell growth at 8 nM by sulforhodamine B assay relative to control; type: functional; settings: read-out: Activity
SNB-19 = assay: Cytotoxicity against human SNB19 cells assessed as cell growth at 80 uM by sulforhodamine B assay relative to control; type: functional; settings: read-out: Activity
786-0 [7] = assay: Cytotoxicity against human 786-0 cells by sulforhodamine B assay; type: functional; settings: for TGI: read-out: pTGI (converted); outline: as §2
SR = assay: Cytotoxicity against human SR cells assessed as cell growth at 80 nM by sulforhodamine B assay relative to control; type: functional; settings: read-out: Activity
DU-145 [8] = assay: Cytotoxicity against human DU145 cells by sulforhodamine B assay; type: functional
Outline: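 Run by the NCI Developmental Therapeutics Program on its 60-line human tumour cell panel using the standard procedure. Compounds went through a single-concentration prescreen first, and those active by NCI criteria went on to a five-concentration growth-inhibition test. GI50 is the concentration that cuts growth of treated cells to half that of untreated control cells.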

Mus musculus = assay: Acute toxicity in athymic nude mouse assessed as mortality at 12.5 mg/kg, […]; type: organism-based; design: dose 12.5 mg/kg, route intraperitoneal; settings: in vivo, ip, 576 h
UACC-62 = assay: Cytotoxicity against human UACC62 cells assessed as cell growth at 800 nM by sulforhodamine B assay relative to control; type: functional; settings: read-out: Activity
DU-145 [9] = assay: Cytotoxicity against human DU145 cells assessed as cell growth at 8 nM by sulforhodamine B assay relative to control; type: functional; settings: read-out: Activity; outline: as §2
Hs-578T = assay: Cytotoxicity against human Hs578T cells assessed as cell growth at 8 nM by sulforhodamine B assay relative to control; type: functional; settings: read-out: Activity
OVCAR-8 = assay: Cytotoxicity against human OVCAR8 cells by sulforhodamine B assay; type: functional
Outline: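 NCI Developmental Therapeutics Program 60-cell-line human tumor panel, standard procedure. Single-concentration prescreen first; active compounds then tested at five concentrations. GI50 is the concentration reducing growth of treated cells to half that of untreated controls.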

SK-MEL-5 [10] = assay: Cytotoxicity against human SK-MEL-5 cells assessed as cell growth at 8 uM by sulforhodamine B assay relative to control; type: functional; settings: read-out: Activity
HOP-62 = assay: Cytotoxicity against human HOP62 cells assessed as cell growth at 80 nM by sulforhodamine B assay relative to control; type: functional; settings: read-out: Activity

Compound: C/C=C1\NC(=O)[C@H](Cc2ccccc2)NC(=O)[C@@H](C(C)C)NC(=O)[C@@H]([C@@H](C)CC)NC(=O)[C@H](NC(=O)[C@H](NC(=O)[C@H](CCCNCc2ccc(N3CCOCC3)cc2)NC(=O)[C@H]2CCCN2C(=O)[C@H](NC(=O)[C@@H](NC(=O)[C@@H](NC(=O)[C@H](NC(=O)CCCC(C)C)C(C)C)[C@@H](C)O)C(C)C)C(C)C)[C@@H](C)CC)[C@@H](C)OC(=O)[C@H](C(C)C)NC1=O
- growth at 0.08 µM (OVCAR-5): 93%
- growth at 8 µM (MOLT-4): 83%
- growth at 80 µM (M14): -69%
- Activity (SW-620 [1]): inactive
- growth at 0.008 µM (HL-60(TB)): 94%
- growth at 0.08 µM (Malme-3M): 112%
- growth at 80 µM (NCI-H322M): -18%
- growth at 8 µM (KM12): -48%
- growth at 80 µM (U-251): -61%
- GI50 (NCI-H460): 2 µM
- CC50 (NCI-H460; read-out: pLC50 (the source's name) (converted)): > 75.9 µM
- growth at 0.008 µM (A498): 96%
- growth at 0.08 µM (NCI-H522 [2]): 99%
- growth at 0.08 µM (T47D): 89%
- GI50 (SW-620 [3]): 1.05 µM
- TGI (SW-620 [3]): 2.04 µM
- growth at 8 µM (SF-295): -40%
- growth at 80 µM (SF-539): -63%
- growth at 80 µM (OVCAR-3): -50%
- growth at 0.8 µM (SK-MEL-28): 98%
- GI50 (MCF7): 1.45 µM
- growth at 8 µM (HT-29): -68%
- growth at 8 µM (BT-549): -66%
- growth at 0.008 µM (786-0 [4]): 103%
- growth at 0.8 µM (LOX IMVI): 100%
- growth at 0.8 µM (SK-MEL-5 [5]): 90%
- growth at 0.008 µM (NCI-H522 [6]): 99%
- growth at 80 µM (SNB-19): -5%
- GI50 (786-0 [7]): 1.38 µM
- LC50 (786-0 [7]): 4.68 µM
- TGI (786-0 [7]): 2.57 µM
- growth at 0.08 µM (SR): 106%
- LC50 (DU-145 [8]): 0.513 µM
- GI50 (DU-145 [8]; read-out: GI50): 0.128 µM
- TGI (DU-145 [8]; read-out: TGI): 0.257 µM
- GI50 (DU-145 [8]; read-out: pGI50 (converted)): 0.129 µM
- TGI (DU-145 [8]; read-out: pTGI (converted)): 0.257 µM
- Activity (Mus musculus): Non-toxic
- growth at 0.8 µM (UACC-62): 100%
- growth at 0.008 µM (DU-145 [9]): 99%
- growth at 0.008 µM (Hs-578T): 109%
- GI50 (OVCAR-8): 1.7 µM
- LC50 (OVCAR-8): > 75.9 µM
- growth at 8 µM (SK-MEL-5 [10]): -100%
- growth at 0.08 µM (HOP-62): 103%

Compound: C/C=C1\NC(=O)[C@H](Cc2ccccc2)NC(=O)[C@@H](C(C)C)NC(=O)[C@@H]([C@@H](C)CC)NC(=O)[C@H](NC(=O)[C@H](NC(=O)[C@H](CCCNCc2ccc(F)c(C)c2)NC(=O)[C@H]2CCCN2C(=O)[C@H](NC(=O)[C@@H](NC(=O)[C@@H](NC(=O)[C@H](NC(=O)CCCC(C)C)C(C)C)[C@@H](C)O)C(C)C)C(C)C)[C@@H](C)CC)[C@@H](C)OC(=O)[C@H](C(C)C)NC1=O
- growth at 0.08 µM (OVCAR-5): 96%
- growth at 8 µM (MOLT-4): -5%
- growth at 80 µM (M14): -49%
- Activity (SW-620 [1]): inactive
- growth at 0.008 µM (HL-60(TB)): 91%
- growth at 0.08 µM (Malme-3M): 118%
- growth at 80 µM (NCI-H322M): -94%
- growth at 8 µM (KM12): -85%
- growth at 80 µM (U-251): -89%
- GI50 (NCI-H460): 1.51 µM
- growth at 0.008 µM (A498): 102%
- growth at 0.08 µM (NCI-H522 [2]): 101%
- growth at 0.08 µM (T47D): 90%
- GI50 (SW-620 [3]): 0.513 µM
- LC50 (SW-620 [3]): 3.31 µM
- TGI (SW-620 [3]): 1.45 µM
- growth at 8 µM (SF-295): -89%
- growth at 80 µM (SF-539): -62%
- growth at 80 µM (OVCAR-3): -90%
- growth at 0.8 µM (SK-MEL-28): 75%
- GI50 (MCF7): 1.26 µM
- growth at 8 µM (HT-29): -62%
- growth at 8 µM (BT-549): -88%
- growth at 0.008 µM (786-0 [4]): 103%
- growth at 0.8 µM (LOX IMVI): 108%
- growth at 0.8 µM (SK-MEL-5 [5]): 83%
- growth at 0.008 µM (NCI-H522 [6]): 104%
- growth at 80 µM (SNB-19): -66%
- GI50 (786-0 [7]): 1.29 µM
- LC50 (786-0 [7]): 4.17 µM
- TGI (786-0 [7]): 2.34 µM
- growth at 0.08 µM (SR): 89%
- LC50 (DU-145 [8]): 0.468 µM
- GI50 (DU-145 [8]; read-out: GI50): 0.123 µM
- TGI (DU-145 [8]; read-out: TGI): 0.24 µM
- GI50 (DU-145 [8]; read-out: pGI50 (converted)): 0.123 µM
- TGI (DU-145 [8]; read-out: pTGI (converted)): 0.24 µM
- Activity (Mus musculus): Non-toxic
- growth at 0.8 µM (UACC-62): 93%
- growth at 0.008 µM (DU-145 [9]): 99%
- growth at 0.008 µM (Hs-578T): 102%
- GI50 (OVCAR-8): 1.86 µM
- LC50 (OVCAR-8): 75.9 µM
- growth at 8 µM (SK-MEL-5 [10]): -100%
- growth at 0.08 µM (HOP-62): 102%
